Bioassay records from PubChem BioAssay.
An excerpt weighted towards active compounds, which were near 3.9% of everything screened.
FLuc stim CS = firefly luciferase counter-screen for stimulation assays; P08659; ATPlite luciferase biochemical, luminescence, 10 min; 0 = ATP-free wells, 1 = DMSO control; activation factor at 10 µM; 200,000 tested, under 10 active; AID 1027;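 active = luciferase activation factor, scaled between plate controls, of at least 2 with compound at 10 µM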
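assay system = Luciferase/luciferin detection reagent, cell-free biochemical luciferase assay | also added = ATP substrate | times = 10 min post-reagent at room temperature | measured by = luminescence from luciferase reaction | measure = luciferase activation, seen as luminescence increase over controls | benchmarks = low control with PBS replacing ATP, high control enzyme plus ATP without compound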
Rad51 HR inh = Rad51 (human) homologous recombination inhibition; Q06609; hRad51 DNA strand exchange, fluorescence dequenching; inhibition, % at 10 µM; 200,000 tested, 0.085% active;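 active = inhibition above 40% at the single screening dose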
Target sequence (Q06609 whole entry, looked up): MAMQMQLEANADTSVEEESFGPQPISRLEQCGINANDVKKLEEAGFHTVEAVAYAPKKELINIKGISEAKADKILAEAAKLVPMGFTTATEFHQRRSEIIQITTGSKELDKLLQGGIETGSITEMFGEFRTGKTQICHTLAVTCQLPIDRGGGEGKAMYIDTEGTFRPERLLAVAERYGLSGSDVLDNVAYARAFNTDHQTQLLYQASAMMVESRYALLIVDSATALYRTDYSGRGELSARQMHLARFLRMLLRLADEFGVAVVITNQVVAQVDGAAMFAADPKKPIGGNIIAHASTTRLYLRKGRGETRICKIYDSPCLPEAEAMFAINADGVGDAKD
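System: human Rad51 nucleoprotein filaments preassembled on unlabelled ssDNA. Reagent: labelled 47-mer dsDNA for strand exchange. Schedule: 30-min compound preincubation and 15-min exchange, both room temperature. Measured by: FRET fluorescence dequenching, excitation 485 nm, emission 520 nm. Read-out: Fluorescence-based percent inhibition, control- and blank-normalised. Benchmarks: plate controls and plate blanks.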
STAT1 activator = increases IFN-gamma driven STAT1 reporter signal | NIH 3T3 STAT1-luciferase reporter, luminescence; 100% = IFN-gamma alone, no compound | activation (% of control), % at 5.5 µM | 200,000 tested, 2.6% active | AID 932;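 active = activation above the screen-wide mean activation plus 3 SD, cut at about 130% in these data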
NF-kB expr up = NF-kB expression increase, human neuronal cells; fold change at 12.5 µM; 190,000 tested, 1.6% active; NF-kB reporter expression; active compounds read high; AID 1239; in the data active = fold change above about 3.3
APP 5'UTR act = APP 5'UTR luciferase reporter activation | SH-SY5Y APP 5'UTR luciferase reporter, luminescence; zero percent = DMSO vehicle wells | activation, % at 2 µM | 190,000 tested, 1% active;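 active = activation above a set limit, based on mean plus 3 SD of controls, cut at about 140% in these data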
FLuc inh counter = inhibits firefly luciferase, flagging false hits in luciferase inhibition screens. inhibition, % at 10 µM. P08659. ATPLite firefly luciferase biochemical luminescence, 10 min. AID 1006. 200,000 tested, 1.5% active;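 active = inhibition above about 50% when tested at 10 µM, limit read from the data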
Of the large screens only hits and unclear results are named; the others gave an inactive call.

O=C(CC1(O)C(=O)N(Cc2cccc3ccccc23)c2ccccc21)c1cccnc1 (centres undefined)	FLuc inh counter 69
COc1ccc(C(C(=O)NCC2CCCO2)N(C(=O)CNC(=O)c2cccs2)c2ccccc2C)cc1OC (centres undefined)	none
Cc1ccc(NC(=O)c2noc3c2CCC3)cc1C	NF-kB expr up 8.26, APP 5'UTR act 181.9
O=C1c2ccccc2C(=O)N1CCCc1c[nH]c2ccccc12	none
CN1CCN(c2ccc(-c3ccc4ccccc4n3)cc2)CC1	FLuc inh counter 93.5
CC1CCCC(n2c(=S)[nH]c3ccccc3c2=O)C1C (centres undefined)	none
COc1cc(C(=O)O)c2c(c1C)OC(=O)c1c(C)cc(O)c(C=O)c1O2	Rad51 HR inh 60.8 (no result: FLuc stim CS, STAT1 activator, NF-kB expr up, APP 5'UTR act, FLuc inh counter)
COc1cc(/C=C/C(=O)C2C(=O)C=C(C)OC2=O)cc(OC)c1O (centres undefined)	none
O=C(NCc1ccc2c(c1)OCO2)C(=O)Nc1ccccc1	none
CCOc1ccc(-c2nc(CN3CCCCC3CCn3cccn3)c(C)o2)cc1 (centres undefined)	none (no result: FLuc stim CS, STAT1 activator, NF-kB expr up, APP 5'UTR act, FLuc inh counter)
COc1ccccc1CNC(=O)/C=C/c1ccc(Br)o1	none
CC(Cc1ccccc1)NC(=O)c1ccc([N+](=O)[O-])cc1 (centres undefined)	STAT1 activator 143
COc1ccc(CNC(=O)c2noc3c2CCCCC3)cc1	none
O=C(CNC(=O)c1ccc([N+](=O)[O-])cc1)c1ccccc1	STAT1 activator 134
CCOC(=O)c1sc(=NC(=O)c2ccc(OC(C)C)cc2)n(C)c1C	none
CCOC(=O)c1[nH]c2ccc(OC)cc2c1C	STAT1 activator 142.3 (no result: Rad51 HR inh)
COCC(C)n1c(C)cc(C(=O)Cn2nc(C(=O)O)c3ccccc3c2=O)c1C (centres undefined)	FLuc inh counter 71.3
CC1CCCCN1S(=O)(=O)c1ccc(C(=O)Nc2sccc2C(N)=O)cc1 (centres undefined)	STAT1 activator 128.6
CSc1ccc(NC(=O)Nc2cc(C)ccn2)cc1	none (no result: FLuc stim CS, STAT1 activator, NF-kB expr up, APP 5'UTR act, FLuc inh counter)
c1ccc2oc(SCc3cn4ccccc4n3)nc2c1	STAT1 activator 131, NF-kB expr up 3.4
Cc1cc(C)nc(NC2=NCCN2C(=S)Nc2ccc(C)c(C)c2)n1	none (no result: FLuc stim CS, STAT1 activator, NF-kB expr up, APP 5'UTR act, FLuc inh counter)
CCOc1ccc2c(c1)c(N=Nc1cccc(C(=O)O)c1)c(O)n2C	none
CN(C)Cc1c(-c2ccc(Cl)cc2)nc2ccccn12	STAT1 activator 140.6
O=C(O)CN1C(=O)/C(=C/C=C/c2ccccc2)SC1=S	FLuc inh counter 79.1
CN1/C(=C\C=N\O)C(C)(C)c2ccccc21	none
CNC(=S)NCCc1ccccc1	none (no result: FLuc stim CS, STAT1 activator, NF-kB expr up, APP 5'UTR act, FLuc inh counter)
Cc1ccc(NC(=S)NCCc2ccccc2)nc1	STAT1 activator 136
O=[N+]([O-])c1sccc1CS(=O)(=O)c1ccccc1	none (no result: FLuc stim CS, STAT1 activator, NF-kB expr up, APP 5'UTR act, FLuc inh counter)
O=C(COC(=O)c1cc(S(=O)(=O)N2CCCCC2)ccc1N1CCOCC1)NCCc1ccc(F)cc1	none
CC(C)c1ccc(/C=N/NC(=O)c2nnn(-c3nonc3N)c2CSC2=NCCS2)cc1	none
Cc1ccc(NC(=O)c2ccc3snnc3c2)cc1	STAT1 activator 147
Cc1ccc(-n2nnc3ccccc3c2=O)cc1C	STAT1 activator 134
O=C(CNC(=O)c1cccs1)c1ccc([N+](=O)[O-])cc1	STAT1 activator 136
CCN(CC)S(=O)(=O)c1cc(C(=O)NC2CCCCC2)ccc1C	STAT1 activator 129
COc1ccc(/C=C/C(=O)c2cc3c(cc2N)OCO3)cc1	NF-kB expr up 3.77, APP 5'UTR act 145.2, FLuc inh counter 79.0
CCOc1ccc(C(=O)/C=C/Nc2ccc(S(=O)(=O)N=C(N)N)cc2)cc1	STAT1 activator 130.8
CCC(=O)N=c1ccn(C2=Nc3ccccc3NC2=C(C#N)C#N)cc1	none (no result: FLuc stim CS, STAT1 activator, NF-kB expr up, APP 5'UTR act, FLuc inh counter)
COc1ccc(CC2(CO)CCN(S(=O)(=O)c3sccc3C)CC2)cc1	none
CC1(C)C=C(c2ccc(C(=O)O)s2)CC(C)(C)N1	none
O=C1N[C@@H](Cc2ccccc2)C(=O)N2[C@@H]1C[C@@]1(Br)c3ccccc3N(S(=O)(=O)c3ccccc3)[C@@H]21	none (no result: FLuc stim CS, STAT1 activator, NF-kB expr up, APP 5'UTR act, FLuc inh counter)
CCNC(=S)NNC(=O)c1cc(-c2cccc(OCC)c2)nc2ccccc12	FLuc inh counter 58
Clc1ccc(/C=N/Nc2nnc(Cl)c3ccccc23)cc1	none
COc1ccc(/C(=C/c2ccc(OC(F)F)c(OC)c2)C(=O)O)cc1OC	none
O=C(NC(=S)Nc1nc2ccccc2s1)c1ccco1	STAT1 activator 130, APP 5'UTR act 143, FLuc inh counter 80
CC(=O)N(c1cccc(C(F)(F)F)c1)c1nc(/C=C/C(=O)O)cs1	Rad51 HR inh 40.3 (no result: FLuc stim CS, STAT1 activator, NF-kB expr up, APP 5'UTR act, FLuc inh counter)
CC(C)CC(=O)N/C(N)=N/c1nc2ccccc2o1	none (no result: FLuc stim CS, STAT1 activator, NF-kB expr up, APP 5'UTR act, FLuc inh counter)
CCn1c2ccccc2c2cc(NC(=O)c3cc(OC)c(OC)c(OC)c3)ccc21	none
C#CCOC(=O)Nc1cc(C)n(-c2ccccc2)n1	none (no result: FLuc stim CS, STAT1 activator, NF-kB expr up, APP 5'UTR act, FLuc inh counter)
CCN(CC)c1ccc(C(=O)Nc2cccc(F)c2)cc1	NF-kB expr up 8.36, APP 5'UTR act 181.0
CCOC(=O)C1CCCN(S(=O)(=O)c2ccc(OC)cc2)C1 (centres undefined)	Rad51 HR inh 46.0
O=C(Nc1cccc(O)c1)c1noc2c1CCCCC2	FLuc inh counter 86.1
CC(=O)Nc1nnc(-c2ccco2)o1	none (no result: Rad51 HR inh)
CC(C)(C)C(=O)CSc1nnc(Nc2ccccc2)s1	STAT1 activator 130
COc1ccc(/C=C/C(=O)OCC(=O)Nc2c(C)cccc2C)cc1	none
COc1ccc(-n2ncc3c(NCCCN4CCOCC4)ncnc32)cc1	STAT1 activator 135
O=c1[nH]c2c(c(=O)[nH]1)CCC2	none
CCOc1ccc(/C=C/C2=NNC(=O)CC2)cc1	STAT1 activator 129
CCOC(=O)c1sc(=NC(=O)c2ccc(C)c(C)c2)n(C)c1C	none
O=C(O)CNC(=O)CC1S/C(=N/N=C2/NC(=O)CS2)NC1=O (centres undefined)	none
O=C(NCc1ccc(Cl)cc1)C(=O)Nc1nccs1	none
CCOc1ccc2nc(N/C(N)=N/C(=S)Nc3ccc(C)c(C)c3)nc(C)c2c1	none
NC(=O)c1ccccc1N/C=C/C(=O)c1ccc(Cl)cc1Cl	NF-kB expr up 5.89, APP 5'UTR act 174.1, FLuc inh counter 95.8 (no result: Rad51 HR inh)
Cc1nnc(NC(=O)c2cccc(NC(=O)C(C)C)c2)s1	none
Cc1cc(NC(=O)COC(=O)CCNS(=O)(=O)c2c(Cl)cccc2Cl)no1	none
CCC(=O)O[C@]1(C(=O)SCF)[C@H](C)C[C@H]2[C@@H]3C[C@H](F)C4=CC(=O)C=C[C@]4(C)[C@@]3(F)[C@@H](O)C[C@@]21C	none (no result: FLuc stim CS, STAT1 activator, NF-kB expr up, APP 5'UTR act, FLuc inh counter)
Cc1ccc(C)c2nc3sc(C(=O)N4CCOCC4)c(N)c3cc12	STAT1 activator 144
Cc1ccc(NC(=S)c2nc3ccccc3[nH]2)cc1	NF-kB expr up 4.47, APP 5'UTR act 193.0, FLuc inh counter 82.9
Brc1c(CSc2nc3ccccc3o2)nc2ncccn12	STAT1 activator 134
